Screening data as filed in PubChem.
Shown are actives, neighbours in structure and some others; about 3.1% of the full set was active somewhere.
FGF22 binding = binders of human FGF22 protein, primary screen, FGF22 synaptogenesis inhibitor project, biophysical, thermal shift, single point; Fibroblast growth factor 22 (Homo sapiens), Q9HCT0; recombinant FGF22 thermal shift, SYPRO orange fluorescence; percent of sucrose octasulfate shift, DMSO zero; activity (Tm shift, normalised), % at 9.99 µM; 1.5% of 340,000 active; AID 651658, 2012;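 active = mean Tm shift, scaled 0 neutral to 100 positive control, at about 1.3% or above, every replicate too, limit read from the data; inconclusive = no clear call, values can overlap the other calls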
Target sequence (Q9HCT0 whole entry, looked up): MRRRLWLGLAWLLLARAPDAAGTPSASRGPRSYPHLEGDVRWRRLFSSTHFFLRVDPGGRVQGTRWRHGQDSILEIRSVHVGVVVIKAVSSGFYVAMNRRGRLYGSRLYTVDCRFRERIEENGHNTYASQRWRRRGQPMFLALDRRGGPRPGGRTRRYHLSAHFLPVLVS
FN deposit inh = inhibitors of fibronectin matrix deposition, primary screen, AH1F cells, Alexa488-fibronectin fluorescence, plate reader | AID 743247, 2014 | AH1F fibroblasts, overnight | 0.086% of 350,000 active | inhibition, % at 12.6 µM;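 active = mean inhibition across replicates of 30% or more, regardless of how many single replicates reach that level; inconclusive = mean under 30% yet at least half of replicates reach 30%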;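 note: positive control wells lacked labelled fibronectin entirely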
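Material – AH1F fibroblast monolayer, labelled fibronectin deposition · Reagent – labelled fibronectin 24 nM · Timing – 1 h adhesion, overnight exposure · Measured by – fluorescence at 485 nm excitation, 525 nm emission · Read-out – inhibition of fibronectin deposition signal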
EWS-Fli block = EWS/Fli-driven NR0B1 reporter inhibitors, primary screen, A673 cells, NR0B1 luciferase, luminescence, MLPCN library; AID 651661, 2012; viability-normalised; 0.67% of 350,000 active; inhibition, % at 12.6 µM;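 active = mean inhibition of at least 50% after viability correction, with every replicate also passing that limit; inconclusive = mean reaches 50% but only one of two replicates passes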;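 note: firefly luciferase signal divided by Alamar Blue viability fluorescence both relative to DMSO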
PAX8 inh HTS = inhibitors of PAX8-driven TPO luciferase reporter, primary screen, RMG-I cells, single concentration | SteadyGlo, 24 h | inhibition, % at 12.6 µM | 1.2% of 360,000 active | AID 652154, 2013;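 active = mean replicate inhibition at least 60% with every replicate also reaching 60%; inconclusive = only one of the two criteria is met; inactive = mean below 60% and not all replicates reaching 60%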;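 note: luciferase light reporting Pax8 driven TPO promoter activity; plate controls were median of neutral control wells for no effect and mitoxantrone controls for full effect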
HIV Env fusion = inhibitors of HIV-1 Env-driven cell-cell fusion, primary screen, HeLa-JRFL effector, CEM21 target cells, luciferase; inhibition, % at 12.3 µM; AID 651610, 2012; 1.1% of 360,000 active;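 active = mean replicate inhibition score of at least 50 and every replicate individually at or above 50; inconclusive = only one of the two criteria met; inactive = mean below 50 and not all replicates reaching 50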;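 note: 0% = plate neutral controls and 100% = maraviroc near 300 nM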
PGC1a acetyl inh = inhibitors of PGC1a acetylation signal, primary screen, cell-based, U2OS, AlphaScreen, inhibitor mode; AlphaScreen anti-acetyl-lysine; with virally co-expressed GCN5 acetyltransferase; inhibition, % at 15.6 µM; 0.17% of 350,000 active; AID 651687, 2012;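 active = every replicate shows inhibition of at least 40%; inconclusive = mean inhibition at least 40% but some replicate below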;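 note: 0% = neutral control wells and 100% = positive control wells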
* hit, by the source's call; ? = inconclusive; nt = no result shown; [ ] = dose if it differs, or a comment.

SMILES	FGF22 binding	FN deposit inh	EWS-Fli block	PAX8 inh HTS	HIV Env fusion	PGC1a acetyl inh
CCN(C[C@H]1N[C@@](C)(C(=O)OC)[C@H]2C(=O)N(C)C(=O)[C@@H]12)C(=O)COC	43*	-7	-1	10	4	nt
Cc1ccc(OCCC(=O)Nc2ccc(S(=O)(=O)N3CCCC3)cc2)cc1	0	-3	7	16	-10	-4
C[C@H](CO)N1C[C@H](C)[C@@H](CN(C)C)Oc2ccc(NC(=O)Cc3cn(C)c4ccccc34)cc2CC1=O	0	-3	3	15	nt	-8
Cc1ccc(-c2ccc(S(=O)(=O)N3CCN(C)CC3)cc2)cc1	nt	7	nt	6	7	-9
COc1ccc(Cc2nc3c([nH]2)c(=O)n(C)c(=O)n3C)cc1OC	43*	0	6	-19	nt	-10
CC(C)CC#Cc1ccc2c(c1)O[C@@H](CN(C)Cc1ccncc1)[C@H](C)CN([C@H](C)CO)S2(=O)=O	-1	nt	40	92*	30[16.7 µM]	5
COc1cccc(C(=O)CN2CCN(S(=O)(=O)c3cccc([N+](=O)[O-])c3)CC2)c1	43*	6	3	15	8	nt
O=C(Nc1ccc2c(c1)OCO2)C1Cc2c(-c3ccc4c(c3)OCO4)ccnc2O1 (stereo unspecified)	0	24	53*	30	-10	-5
Cc1cccc(NC(=O)CN2C(=O)S/C(=C\c3cccn3-c3cccc(C(=O)O)c3)C2=O)c1	43*	1	11	2	20	19
O=C(CC1CC1)N1CC2(C1)[C@H](c1ccccc1)[C@@H](CO)N2C(=O)C1CCOCC1	0	nt	2	nt	nt	-6
C/C(=N\NC(=O)c1ccc2c(c1)OCO2)c1ccc2c(c1)OCO2	0	nt	-63	-67	-21	-5
C[C@@H]1CN([C@@H](C)CO)C(=O)Cc2cc(NC(=O)Nc3ccc(C(F)(F)F)cc3)ccc2O[C@H]1CN(C)Cc1ccc(Cl)c(Cl)c1	1	-11	67*	104*	25[16.7 µM]	-6
O=C(Nc1nc(-c2cccs2)c(-c2cccs2)s1)C1(c2ccccc2)CC1	0	1	5	102*	nt	3
C[C@@H]1CN([C@H](C)CO)C(=O)Cc2cc(NC(=O)CCN3CCOCC3)ccc2O[C@@H]1CN(C)Cc1ccccc1	0	nt	1	-14	-18[16.7 µM]	nt
COc1ccc(-c2ccc3c(c2)[C@@H]2[C@@H](CCN2C(=O)NC2CCCC2)[C@H](CO)N3C)cc1	nt	0	8	1	59*[16.7 µM]	10
C[C@H]1CN([C@@H](C)CO)C(=O)c2cc(C#CCc3ccccc3)cnc2O[C@@H]1CN(C)C(=O)C1CCOCC1	0	nt	11	6	-7[16.7 µM]	4
COc1ccc(CC(=O)OCC(=O)Nc2ccc3c(c2)OCO3)cc1	43*	-7	-4	-15	11	-2
CC(C)NC(=O)Nc1ccc2c(c1)C(=O)N([C@H](C)CO)C[C@H](C)[C@@H](CN(C)C(=O)NC(C)C)OCCCC[C@H](C)O2	0	-7	nt	-22	-5[16.7 µM]	nt
COc1ccc(OC)c(C(c2c(C)[nH][nH]c2=O)c2c(C)[nH][nH]c2=O)c1	-1	-1	3	14	0	4
CC(=O)N(C)C[C@@H]1Oc2ncc(-c3ccc(C)cc3)cc2C(=O)N([C@H](C)CO)C[C@@H]1C	0	nt	-8	nt	8[16.7 µM]	-2
Cc1noc(C)c1C(=O)OCC(=O)Nc1cccc(S(N)(=O)=O)c1	43*	-2	2	8	-5	nt
COc1ccc(CNC(=O)N(C)C[C@H]2OCc3ccccc3-c3ccccc3C(=O)N([C@H](C)CO)C[C@@H]2C)cc1	0	-5	0	9	72*[16.7 µM]	2
C[C@@H]1CN([C@@H](C)CO)C(=O)c2cc(NS(C)(=O)=O)ccc2O[C@@H]1CN(C)Cc1ccc(C(=O)Nc2ccccc2N)cc1	0	nt	1	2	nt	6
Cc1ccc(S(=O)(=O)N(C)C[C@@H]2Oc3ccc(NS(=O)(=O)c4ccc(Cl)cc4)cc3CC(=O)N([C@H](C)CO)C[C@@H]2C)cc1	0	nt	0	27	56*[16.7 µM]	10
CCOC(=O)c1sc(NC(C)=O)cc1C	0	12	-12	-40	-30	-4
SMILES	FGF22 binding	FN deposit inh	EWS-Fli block	PAX8 inh HTS	HIV Env fusion	PGC1a acetyl inh
Cc1cc(C(=O)Nc2cccc3c2O[C@@H](CN(C)Cc2ccc(-c4ccccc4)cc2)[C@H](C)CN([C@H](C)CO)C3=O)n(C)n1	-1	nt	-14	70*	nt	2
CC(C)(C)NC(=O)C(c1ccccc1)N(C(=O)C1CSC(=O)C1)c1ccccc1 (stereo unspecified)	nt	6	nt	nt	65*	nt
COc1cc(C(=O)N/N=c2/sc3ccccc3n2C)cc(OC)c1OC	0	15	8	24	-1	-9
CCN(CCCNC(=O)CC(C(=O)N1CCc2ccccc21)n1ccnc1)c1cccc(C)c1 (stereo unspecified)	nt	9	nt	nt	57*	1
COCC(=O)Nc1ccc2c(c1)OC[C@H](C)N(CCc1ccccc1)C[C@H](C)[C@H](OC)CN(C)C2=O	0	8	2	-18	0[16.7 µM]	-5
Cc1cc(C)n(-c2ncnc3ccccc23)n1	43*	16	-5	8	-8	9
C[C@H](CO)N1C[C@H](C)[C@@H](CN(C)S(C)(=O)=O)Oc2ccc(NS(=O)(=O)c3ccc(Cl)cc3)cc2CC1=O	0	nt	-7	3	-16[16.7 µM]	1
COC(=O)c1ccccc1NC(=O)c1ccccc1N(C)S(=O)(=O)c1ccccc1	0	-1	-1	-6	13	nt
COc1ccc2c(c1)[C@H]1[C@H](CO2)[C@H](c2ccccc2)[C@]2(C)C(=O)Nc3cc(C)ccc3C(=O)N12	0	7	15	11	nt	10
Cc1nn(C)c(C)c1NC(=O)CSc1nc(C2CC2)nc2c1cnn2-c1ccccc1	nt	11	nt	5	57*	3
CCCN1[C@@H]2c3ccc(-c4ccncc4)c(=O)n3C[C@H]1[C@H](CO)[C@H]2C(=O)NCC1CC1	0	nt	1	-14	nt	-17
C[C@H](CO)N1C[C@H](C)[C@H](CN(C)S(=O)(=O)c2cn(C)cn2)Oc2ccc(NC(=O)C3CC3)cc2C1=O	0	nt	-11	nt	nt	11
C[C@H](CO)N1C[C@H](C)[C@H](CN(C)Cc2ccc(C(F)(F)F)cc2)Oc2ccc(NC(=O)Nc3ccc4c(c3)OCO4)cc2C1=O	0	nt	-1	nt	9[16.7 µM]	9
CO[C@H]1CN(C)C(=O)c2cc(NS(=O)(=O)c3ccc(C)cc3)ccc2OC[C@@H](C)N(Cc2nccs2)C[C@H]1C	nt	-4	12	19	14[16.7 µM]	-27
C[C@H]1CN([C@@H](C)CO)C(=O)c2cc(NS(=O)(=O)c3ccccc3)ccc2O[C@H]1CN(C)Cc1ccc(Oc2ccccc2)cc1	0	nt	7	-22	-39[16.7 µM]	5
C=C1C(=O)C23C(O)C1CCC2C12CCCC(C)(COC(C)=O)C1C(O)C3(O)OC2 (stereo unspecified)	1	29	57*	123*	-25	nt
O=C(C[n+]1cc(-c2ccccc2)n2c1CCCCC2)c1ccc(Cl)cc1	0	-9	-15	40	-33	-6
O=C(NC(=S)Nc1ccccc1N1CCCC1)c1cccs1	0	-3	8	30	-20	51*
